Data on nine compounds can be found in PMC3129651 (Pharmaceutical research, 2010).

In data set [1] the test system is OATP. The experiment in a line: Initial uptake of 3H-E217G in suspended human hepatocytes with inhibitors. In kind it is in vitro ADME. As to conditions: 3H-E217G 1μM, 20μM rifamycin SV.
The subject of data set [2] is suspended WT rat hepatocytes. In kind it is in vitro ADME. As to conditions: 99mTc-MEB 5μCi/mL, 20μM rifamycin SV, 20μM glycyrrhizic acid, 200μM clonidine, 10μM desipramine, 5μM decynium 22, 10μM ketoprofen.
Data set [3] relates to suspended human hepatocytes. In kind it is in vitro ADME. Particulars: 99mTc-MEB 5μCi/mL, 20μM rifamycin SV, 200μM clonidine, 10μM desipramine, 5μM decynium 22, 10μM ketoprofen.
Data set [4] has as its system Oatp. It is filed as in vitro ADME. Particulars: suspended WT rat hepatocytes; 3H-E217G 1μM; inhibitor 20μM.
Data set [5] relates to suspended rat hepatocytes. The experiment in a line: Preliminary uptake time course in suspended rat hepatocytes sampling over 60min.
Data set [6] concerns TR^− rat sandwich-cultured hepatocytes. In kind it is in vitro ADME. A digest of the protocol:
(§1)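 Male Wistar WT or Mrp2-deficient TR⁻ rat hepatocytes were seeded on collagen I 6-well plates (~1.5 × 10^6 cells/well TR, 1.75 × 10^6 WT), overlaid with Matrigel and used on day 4. They were preloaded for 20 min at 37°C with 99mTc probe (5 μCi/mL) in standard HBSS. Efflux then ran 20 min at 37°C in standard (basolateral) or Ca2+-free HBSS (basolateral + canalicular), with 100 μM MK571, 20 μM GF120918 or 0.6% DMSO. Decay-corrected gamma counts of medium and lysate were taken, and efflux was expressed as % of preloaded mass. n=4 WT, 3 TR livers, triplicate.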

For data set [7] the following is noted: rats, 0.25 mCi dose, 30 min after intravenous administration; cited from earlier work.
For data set [8] the following is noted: cited from earlier work.
Data set [9] has as its system human sandwich-cultured hepatocytes. The experiment in a line: 20-min efflux study in day 7 human sandwich-cultured hepatocytes. In kind it is in vitro ADME.
For data set [10], the system named is WT rat sandwich-cultured hepatocytes. The experiment in a line: 20-min efflux study in day 4 WT rat sandwich-cultured hepatocytes. It is filed as in vitro ADME. The essentials:
as §1

Data set [11] deals with Oct. In kind it is in vitro ADME. As to conditions: suspended rat hepatocytes, 14C-TEA 20μM, 20μM glycyrrhizic acid; for initial 14C-TEA uptake in the presence of inhibitor: 200μM clonidine, 10μM desipramine.
In the next data set the test system is OATP1B3. Particulars: inhibition of OATP1B3; cited from earlier work.
A further data set addresses T1, Oat2 (Rattus norvegicus, UniProt Q5RLM2).
T1 sequence (Q5RLM2 1-535): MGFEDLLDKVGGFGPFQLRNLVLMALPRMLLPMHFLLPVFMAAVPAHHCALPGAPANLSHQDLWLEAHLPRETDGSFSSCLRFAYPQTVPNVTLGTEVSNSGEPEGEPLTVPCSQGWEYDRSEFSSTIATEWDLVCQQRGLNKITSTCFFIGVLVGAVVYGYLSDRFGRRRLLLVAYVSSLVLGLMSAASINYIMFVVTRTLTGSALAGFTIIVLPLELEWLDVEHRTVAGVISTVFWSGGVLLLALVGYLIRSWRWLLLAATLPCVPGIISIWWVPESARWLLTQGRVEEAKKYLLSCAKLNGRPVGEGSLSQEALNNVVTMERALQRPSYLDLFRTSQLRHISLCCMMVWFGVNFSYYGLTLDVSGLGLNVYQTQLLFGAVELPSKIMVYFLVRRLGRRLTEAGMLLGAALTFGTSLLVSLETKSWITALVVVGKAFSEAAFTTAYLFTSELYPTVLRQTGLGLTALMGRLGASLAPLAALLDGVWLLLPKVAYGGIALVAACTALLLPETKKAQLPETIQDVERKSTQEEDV
The experiment in a line: 3H-PAH uptake over 60 min in freshly isolated rat hepatocytes. In kind it is in vitro ADME. Particulars: 50μM MK571 in the incubation medium.

Data set [12] has as its system OCT. The experiment in a line: Initial uptake of 14C-TEA in suspended human hepatocytes with inhibitors. In kind it is in vitro ADME. Particulars: 14C-TEA 20μM, 5μM decynium 22.
In data set [13] the test system is suspended rat hepatocytes.
For data set [14], the system named is WT sandwich-cultured rat hepatocytes. The experiment in a line: 10-min accumulation study. It is filed as in vitro ADME. As to conditions: 2μM GF120918; siNT- and siBcrp-infected rat SCH.
[15] abbreviates: TR- rat SCH, 5μCi/mL, 20min preload.
The mark [16] stands for this setting: human SCH, control, 5μCi/mL, 20min preload.
[17] abbreviates: control WT rat SCH, 5μCi/mL, 20min preload.

Entries after “also recorded” stand apart in the source; their conditions may differ. Where a name gives a salt, the structure may show the parent alone. Read-outs that look alike come from different tables or passages of the source.

On to `CO[C@H]1/C=C/O[C@@]2(C)Oc3c(C)c(O)c4c(O)c(cc(O)c4c3C2=O)NC(=O)/C(C)=C\C=C\[C@H](C)[C@H](O)[C@@H](C)[C@@H](O)[C@@H](C)[C@H](OC(C)=O)[C@@H]1C` [rifamycin SV], for which the “initial 3H-E217G uptake in the presence of inhibitor” value is on record as 51.5 % of control in the data set on OATP [1] and 15.5 % of control in the data set on Oatp [4]. Besides, the “initial 99mTc-MEB uptake in the presence of inhibitor” value is given as 20.7 % of control in data set [2] and 35.4 % of control in [3].

Turning to `Cc1cc(C)c(NC(=O)CN(CC(=O)[O-])CC(=O)[O-])c(C)c1Br.Cc1cc(C)c(NC(=O)CN(CC(=O)[O-])CC(=O)[O-])c(C)c1Br.[99Tc+4]` [^99mTc-MEB, ^99mTechnetium-mebrofenin], in [5], the “linear range of uptake” value is on record as 1.5 min. Besides, the “basolateral efflux over 20 min” value in data set [6] (setting [15]) is recorded as 31.8±6.2 % of total preloaded mass; in data set [9] (setting [16]) it was 16.7±0.6 % of total preloaded mass; in [10] (setting [17]) it was 25.0±6.7 % of total preloaded mass. Moreover, the “canalicular efflux over 20 min” value in data set [6] (setting [15]) is recorded as “negligible; also recorded: completely ablated”; in data set [9] (setting [16]), 45.8±8.6 % of total preloaded mass; in data set [10] (setting [17]), 15.3±5.7 % of total preloaded mass. Further, the “hepatocellular content in cell lysate at the end of the 20-min efflux experiment, Rat TR-” value in data set [6] (day 4 TR- rat SCH, n=3) is reported as 78.8 ± 13.2% of the total substrate mass preloaded. The “dose recovered in the liver” value in data set [7] is reported as ~ 95%. For the same compound, in [8] (2.3mCi dose intravenously, healthy human subjects, within 180 min), the “dose recovered in bile” value was ~ 84%. Further, in [8] (after 24 hours in humans), the “dose recovered in urine” value was ~ 1.5 % of the dose. For the same compound, the “dose taken up by the liver” value in data set [8] (humans) was “More than 98%”. For the same compound, the hepatic excretion half-life in data set [8] (humans) was 16 min. In addition, the “canalicular efflux, human compared to rat SCH” value in data set [9] (20-min efflux) was ~ 3 fold. The “hepatocellular content in cell lysate at the end of the 20-min efflux experiment, Human Inhibitor” value in data set [9] (day 7 human SCH, Inhibitor = 100μM MK571 for 99mTc-MEB and 20μM GF120918 for 99mTc-MIBI) is 27.7 ± 0.4% of the total substrate mass preloaded. In addition, the “fraction of basolateral efflux” value in data set [9] (human SCH) was 26.7 % of total efflux; in data set [10] (rat SCH), 62.0 % of total efflux. Besides, the entries for the “fraction of canalicular efflux” value in data set [9] (human SCH) and in data set [10] (rat SCH) were 73.3 % of total efflux and 38.0 % of total efflux, respectively. Also, the total efflux in [9] (human SCH, 20-min efflux study design) was determined as 62.4±8.0%; in [10] (rat SCH, 20-min efflux study design), 40.3±5.4%. Further, the “hepatocellular content in cell lysate at the end of the 20-min efflux experiment, Rat Inhibitor” value in data set [10] (day 4 WT rat SCH, Inhibitor = 100μM MK571 for 99mTc-MEB and 20μM GF120918 for 99mTc-MIBI) was 63.4 ± 4.8% of the total substrate mass preloaded.

As for `CC1(C)[C@@H](O[C@H]2O[C@H](C(=O)O)[C@@H](O)[C@H](O)[C@H]2O[C@@H]2O[C@H](C(=O)O)[C@@H](O)[C@H](O)[C@H]2O)CC[C@]2(C)[C@H]3C(=O)C=C4[C@@H]5C[C@@](C)(C(=O)O)CC[C@]5(C)CC[C@@]4(C)[C@]3(C)CC[C@@H]12` [glycyrrhizic acid], in the data set on Oct [11], the “reduction of 14C-TEA uptake compared to control” value amounted to 62.1% and the “initial 14C-TEA uptake in the presence of inhibitor” value is reported as 37.9 % of control. Further, the “initial 99mTc-MEB uptake in the presence of inhibitor” value in data set [2] is reported as 39.5 % of control. Besides, in the data set with Oatp [4], the “initial 3H-E217G uptake in the presence of inhibitor” value is 23.8 % of control.

As for `CC[N+](CC)(CC)CC` [^14C-TEA, tetraethylammonium], in data set [5], the “linear range of uptake” value was 5 min.

Consider `Clc1cccc(Cl)c1N=C1NCCN1` [clonidine], for which, in the data set on Oct [11], the “initial 14C-TEA uptake in the presence of inhibitor” value is recorded as 23.7 % of control. The “initial 99mTc-MEB uptake in the presence of inhibitor” value in [2] and in data set [3] was “marginal effects” throughout.

As for `CN(C)C(=O)CCSC(SCCC(=O)O)c1cccc(/C=C/c2ccc3ccc(Cl)cc3n2)c1` (stereo not shown) [MK571, MK-571 sodium salt], the Ki with OATP1B3 was 600 nM. In addition, at Oat2, the “effect of inhibitor on 3H-PAH uptake” value is listed as “not significantly influenced”.

Take `CCN1/C(=C/c2ccc3ccccc3[n+]2CC)C=Cc2ccccc21.[I-]` [decynium 22]: the “initial 99mTc-MEB uptake in the presence of inhibitor” value in data set [2] and in data set [3] was “marginal effects” throughout. Also, the “initial 14C-TEA uptake in the presence of inhibitor” value in the data set on OCT [12] was 54.2 % of control.

`C[C@]12CC[C@@H]3c4ccc(O)cc4CC[C@H]3[C@@H]1CC[C@@H]2O[C@@H]1O[C@H](C(=O)O)[C@@H](O)[C@H](O)[C@H]1O` [^3H-E217G, Estradiol-17-β-D-glucuronide]: the “linear range of uptake” value in data set [13] amounted to 2.5 min.

Consider `COc1cc2c(cc1OC)CN(CCc1ccc(NC(=O)c3cccc4c(=O)c5cccc(OC)c5[nH]c34)cc1)CC2` [GF120918, N-(4-[2-(1,2,3,4-tetrahydro-6,7-dimethoxy-2-isoquinolinyl)ethyl]-phenyl)-9,10-dihydro-5-methoxy-9-oxo-4-acridine carboxamide], for which, in data set [9] (human SCH, GF120918 20μM), the “decrease of 99mTc-MIBI basolateral efflux” value is recorded as ~ 2.9 fold and the “decrease of 99mTc-MIBI canalicular efflux” value is 2.1 fold. In [10] (rat SCH, GF120918 20μM), the “decrease of 99mTc-MIBI basolateral efflux” value is ~ 2.3 fold and the “decrease of 99mTc-MIBI canalicular efflux” value was determined as 1.5 fold. Further, in data set [14], the “effect on 99mTc-MIBI BEI and in vitro Clbiliary (biliary excretion)” value was “ablated; also recorded: inhibited completely”; the “increase in hepatocellular accumulation (cells only) of 99mTc-MIBI” value is ~ 2 fold.
